# Sampled rows, rich in hits. Any-hit rate of the full collection: about 2.7%.
# Rpn11 block – Rpn11 (human) deubiquitinase inhibition | human 26S proteasome, Ub4-pepOG fluorescence polarization; 20S core pre-blocked with epoxomicin | inhibition, % at 20 µM | actives 0.59% (n = 360,000) | AID 588493;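 active means inhibition at 20 µM, scaled to each plate's controls, above about 33%, limit read from the data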
# Target sequence (O00487 whole entry, looked up): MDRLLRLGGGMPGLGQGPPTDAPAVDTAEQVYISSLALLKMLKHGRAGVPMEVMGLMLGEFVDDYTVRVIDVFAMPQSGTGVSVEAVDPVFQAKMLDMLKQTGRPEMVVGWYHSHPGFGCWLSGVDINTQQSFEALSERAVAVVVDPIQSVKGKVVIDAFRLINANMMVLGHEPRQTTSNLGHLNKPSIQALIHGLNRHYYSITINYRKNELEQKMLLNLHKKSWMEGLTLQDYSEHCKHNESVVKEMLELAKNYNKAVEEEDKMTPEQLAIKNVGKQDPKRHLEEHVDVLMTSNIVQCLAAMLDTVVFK
# TPT1 inh – C. albicans TPT1 enzyme inhibition | recombinant caTPT1, FP RNA substrate dephosphorylation | inhibition, % at 5 µM | actives 0.81% (n = 300,000);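 active means inhibition above the mean of all tested compounds plus 3 SD, set per screening campaign, cut at about 24% in these data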
# CSN inh – blocks human CSN-mediated cullin deneddylation | actives 0.38% (n = 360,000) | AID 651999 | Purified CSN, SCF-Nedd8-OG deneddylation, fluorescence polarization | inhibition, % at 12.5 µM;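 active means pattern-corrected inhibition above about 35%, with an unprinted fluorescence ratio check between 0.5 and 1.5, limit read from the data, passing the limit was not always enough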
# Target sequence (Q92905 whole entry, looked up, one chain of several): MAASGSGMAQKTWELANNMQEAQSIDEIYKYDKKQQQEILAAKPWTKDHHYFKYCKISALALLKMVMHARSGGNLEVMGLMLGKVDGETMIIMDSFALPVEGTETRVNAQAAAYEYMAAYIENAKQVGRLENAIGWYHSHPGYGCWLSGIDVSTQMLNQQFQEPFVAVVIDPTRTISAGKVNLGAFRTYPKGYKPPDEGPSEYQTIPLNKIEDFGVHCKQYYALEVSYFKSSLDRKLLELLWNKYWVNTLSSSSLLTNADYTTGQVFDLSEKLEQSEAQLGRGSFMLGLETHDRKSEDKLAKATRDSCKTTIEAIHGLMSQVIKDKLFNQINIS
#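 Assay system: HEK293T-derived human Csn5 enzyme; quantity: 0.24 nM enzyme; medium: Tris/NaCl/DTT buffer, pH 7.5; also added: substrate SCFSkp2-Nedd8OG, 10 nM; doses: 12.5 µM compound; schedule: 90 min reaction at room temperature; signal: FP; read-out: % inhibition of substrate cleavage by Csn5; benchmarks: substrate-only high control, full reaction low control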
# PP1 inh – counter-screen for PP5 inhibitors: inhibitors of human PP1-alpha | AID 2235 | purified PP1alpha, OMFP fluorescence | actives 0.9% (n = 320,000) | inhibition, % at 6.7 µM;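 active means inhibition above the mean inhibition of all tested compounds plus 3 SD, computed separately for each screening campaign, cut at about 15% in these data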
# NadD block – blocks S. aureus nicotinate mononucleotide adenylyltransferase; purified NadD enzyme, colorimetric absorbance read-out; inhibition, % at 20 µM; actives 0.78% (n = 360,000); in the data active means inhibition above about 26%
# HNF4A DNA FP – change in binding of human HNF4 alpha to DNA | actives 0.3% (n = 360,000) | activity change, % at 10 µM | P41235 | HNF4a-FITC DNA binding, fluorescence polarization, 1 h; in the data active means activity change above about 30%, passing the limit was not always enough
# Rpn11 confirm – confirmation of human proteasome Rpn11 inhibitors. purified human 26S proteasome, Ub4-pepOG fluorescence polarization; proteasome pretreated with epoxomicin. shares compounds with Rpn11 block. actives 29% (n = 1,900). inhibition, % at 20 µM
# MMP-2 inh – blocks human MMP-2, flagging nonselective RPN11 hits; shares compounds with Rpn11 block; recombinant MMP-2, FRET peptide cleavage fluorescence; inhibition, % at 20 µM; actives 4% (n = 1,900); AID 602330;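 further: human MMP-2 activated beforehand with APMA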
# Thrombin inh – thrombin (bovine) inhibition counter-screen; inhibition, % at 20 µM; actives 13% (n = 1,900); bovine thrombin cleavage of Ub4-pepOG, fluorescence polarization; shares compounds with Rpn11 block;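 active means mean inhibition at least 40% at 20 µM, or signal 3 deviations below plate average, so some actives read negative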
# NadD inh conf – NadD (S. aureus) inhibition, single concentration confirmation; shares compounds with NadD block; purified S. aureus NadD, colorimetric enzyme assay; inhibition, % at 20 µM; actives 13% (n = 2,000); in the data active means inhibition mostly above about 42%, no sharp cut-off; inactive means mostly below about 42%
# Numbers stand for hits; i = inactive; nt = no result given; ! = a repeat was not active. Unless noted, no stated cut-off is given here; in the data, active means inhibition above about 40%; inactive means the rest.
SMILES,Rpn11 block,TPT1 inh,CSN inh,PP1 inh,NadD block,HNF4A DNA FP,Rpn11 confirm,MMP-2 inh,Thrombin inh,others
Cc1nn(-c2ccccc2)c(N2CCCC2)c1/C=C1\N=C(c2ccc(F)cc2)OC1=O,80.7,i,i,i,i,i,i,i,i,
Cc1ccc(OCCSCc2nc3ccccc3[nH]2)cc1,i,i,i,i,i,i,nt,nt,nt,
O=C(COC(=O)c1cc2ccccc2cc1O)NC(=O)NCc1ccco1,44,i,i,i,i,i,i,i,i,
CC(C)c1ccc(NC(=O)COc2nnc(-c3cccs3)c(-c3cccs3)n2)cc1,32,i,i,i,i,i,i,i,i,
CCCCc1c(-c2ccccc2OC)ncn1CCc1ccccc1Cl,nt,nt,i,nt,i,i,nt,nt,nt,
O=c1cc(-c2ccc(Cl)cc2)[nH][nH]1,109.9,i,i,i,i,i,i,i,i,
CCOC(=O)C1=C(C)NC(C)=C(C(=O)OCC)C1c1ccc(O)cc1,i,i,i,i,i,i,nt,nt,nt,
CC(C)Cc1nnc(NC(=O)Cc2cccs2)s1,52,i,i,i,i,i,81,i,i,
Cn1cnnc1SCc1ccccc1,i,i,i,i,i,i,nt,nt,nt,
O=C1[C@H](Cc2ccccc2)NCC=CC[C@H](c2ccco2)N1Cc1ccccc1,i,nt,i,nt,i,i,nt,nt,nt,
O=Cc1cn(CC(O)CN2CCCCC2)c2ccccc12 (centres undefined),i,i,i,i,i,i,nt,nt,nt,
Cc1ccc(S(=O)(=O)c2cc3ccccc3oc2=O)cc1,i,i,i,i,i,i,nt,nt,nt,
O=C(OCn1nnc2ccccc2c1=O)c1ccc(F)c(S(=O)(=O)N2CCOCC2)c1,i,nt,i,nt,i,i,nt,nt,nt,
Cc1cc(NCCCCCCCNc2cc(C)nc3cc([N+](=O)[O-])ccc23)c2ccc([N+](=O)[O-])cc2n1,95,nt,i,nt,66,i,85,76,i,NadD inh conf=65
Cc1cc2ncn(/N=C/c3ccc([N+](=O)[O-])s3)c2cc1C,41,i,i,i,i,i,i,i,i,
Cc1nc(NC(=O)c2ccccc2)sc1-c1csc(NCCc2ccccc2)n1,44,i,40,i,i,i,i,i,i,
Cc1cc(NC(=O)CN2C(=O)/C(=C/c3cccc(Br)c3)SC2=S)no1,45,i,i,i,i,i,i,i,i,
CCC/C=C/c1ccc(CN2C(C)C(=O)N(Cc3cn(CC4CCCCC4)nn3)CCS2(=O)=O)cc1 (centres undefined),i,nt,i,nt,i,i,nt,nt,nt,
O=C(CN1CCCCC1)Nc1ccc(N2CCCCCC2)cc1,88,i,i,i,i,72,i,i,i,
O=C(Cc1ccccc1)N/N=C/c1cc(Br)cc(Cl)c1O,i,i,i,i,i,i,nt,nt,nt,
CCCNC(=O)N1CCC(c2nc3ccccc3s2)CC1,i,i,i,i,i,i,nt,nt,nt,
NC(N)=NCCCS(=O)(=O)Nc1ccc(Nc2c3ccccc3nc3cc([N+](=O)[O-])ccc23)cc1,73,nt,i,nt,i,i,i,i,48,
COc1ccccc1N1CCN(Cc2cc(=O)oc3cc(C)cc(C)c23)CC1,i,nt,i,nt,i,i,nt,nt,nt,
O=C(Nc1ccc(Cl)c(Cl)c1)Nc1nnc(-c2ccncc2)s1,161,i,i,i,61,i,i,i,i,NadD inh conf=i
CCOC(=O)C1CCN(S(=O)(=O)c2cc3c(cc2C)NC(=O)CO3)CC1,i,i,i,i,i,i,nt,nt,nt,
SMILES,Rpn11 block,TPT1 inh,CSN inh,PP1 inh,NadD block,HNF4A DNA FP,Rpn11 confirm,MMP-2 inh,Thrombin inh,others
CCNC(=S)NNC(=O)c1cccc(Br)c1,28,i,i,i,i,i,i,i,i,
Cc1ccnc2c1ccc1cccnc12,i,nt,i,nt,i,i,nt,nt,nt,
Cc1ccc(O)c(C(=O)c2cnn(C(=O)COc3ccc(Cl)cc3)c2)c1,77,i,i,i,i,i,i,i,i,
CC1(C)CC(=O)C=C(Nc2ccc(OCC(F)(F)C(F)F)cc2)C1,105,i,i,i,i,i,i,i,i,
CN1CCN(C2CN(Cc3ccc(F)cc3)S(=O)(=O)C2)CC1 (centres undefined),i,nt,i,nt,i,i,nt,nt,nt,
Cc1cc(Br)c2c(c1)[C@](O)(c1cn(C)c3ccccc13)C(=O)N2C,nt,nt,i,nt,nt,i,nt,nt,nt,
O=C(NCCCN1CCCCCC1)c1cc2c(=O)oc3ccccc3c2s1,63.8,i,i,i,i,i,i,i,i,
COc1ccccc1Cc1c(-c2cccc(Br)c2)nc2ccc(Cl)cn12,58,nt,i,nt,i,i,60,i,i,
Cn1ccc2c(N3c4ccccc4CCc4ccccc43)cc3c(c21)C1CCC3O1 (centres undefined),49,nt,i,nt,i,i,i,i,i,
COc1ccc2nc(/C(C#N)=C\c3ccc(C(=O)O)cc3)[nH]c2c1,43,i,i,i,i,i,i,i,i,
C=C(C)CSc1nc2sc3c(c2c(=O)n1C1CCCCC1)CCN(C)C3,60,i,i,i,i,i,i,i,i,
N#CC(=C=[N-])c1nc2ccccc2nc1-[n+]1ccccc1,45!,i,44,i,i,i,i,i,i,
NC(N)=N/N=C(\N=Nc1ccccc1)c1ccc(Cl)cc1,i,nt,i,nt,i,i,nt,nt,nt,
CCOC(=O)Cn1c(=NC(=O)c2cc(-c3cccs3)nc3ccccc23)sc2cc(S(N)(=O)=O)ccc21,94,i,i,i,56,i,i,i,i,NadD inh conf=61
O=C(Nc1nc(-c2ccco2)c(-c2ccco2)s1)c1c(F)cccc1Cl,53,nt,49,i,43,i,i,i,i,NadD inh conf=i
CC1(C)Cc2c(C#N)c(SCCC#N)nc(N3CCOCC3)c2CS1,67,i,i,i,i,i,i,i,i,
CCOC(=O)c1[nH]c2ccccc2c1NC(=O)Nc1ccc(OC)cc1,137,i,i,i,i,i,i,i,i,
CCOC(=O)c1c(C)[nH]c(C)c1S(=O)(=O)N(C)CC(=O)NCc1ccc(F)cc1,i,i,i,i,i,i,nt,nt,nt,
O=C(NCC1CCCO1)C(c1cccs1)N(Cc1cccs1)C(=O)c1ccc(-c2ccccc2)[nH]1 (centres undefined),52,i,i,i,i,i,i,i,i,
COc1ccccc1N(C)c1cc2c(c3c1ccn3C)C1CCC2O1 (centres undefined),42,nt,i,nt,i,i,i,i,i,
CO/N=C(/C(=O)N[C@@H]1C(=O)N2C(C(=O)O)=CCS[C@H]12)c1cnc(N)s1,64.2,i,i,i,39.2,i,84.7,i,i,
